From ChEMBL document CHEMBL4130455, “Design, Synthesis, and Evaluation of Tetrahydropyrrolo[1,2-c]pyrimidines as Capsid Assembly Inhibitors for HBV Treatment” (ACS Med Chem Lett, 2017)
pIC50: −log10 of the molar value. Converted amounts (≈) assume the structure as drawn.

What was measured:
Hepatitis B virus [1] = assay: Antiviral activity against HBV infected in human HepG2.2.15 cells assessed as inhibition of viral DNA level incubated for 3 days followed by medium replacement measured after 3 days by RT-PCR method; assay type: functional, organism-based; conditions: HepG2.2.15, 72 h
Method in brief: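 HepG2.2.15 cells seeded at 4 × 10^4 cells/well, compound exposure 3 days, then fresh medium and a further 3-day incubation. Supernatants collected and stored at −80 °C. HBV DNA extracted from supernatant and quantified by qPCR. IC50 reported as the mean of three experiments.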

Core antigen = Core antigen (Hepatitis B virus, UniProt Q03732); assay: Inhibition of HBV C150-Bodipy FL N-(2-aminoethyl) maleimide labeled capsid assessed as reduction in NaCl-induced capsid assembly preincubated for 15 mins followed by NaCl addition measured after 1 hr by fluorescence quenching assay
Chain of Core antigen (Q03732 whole entry): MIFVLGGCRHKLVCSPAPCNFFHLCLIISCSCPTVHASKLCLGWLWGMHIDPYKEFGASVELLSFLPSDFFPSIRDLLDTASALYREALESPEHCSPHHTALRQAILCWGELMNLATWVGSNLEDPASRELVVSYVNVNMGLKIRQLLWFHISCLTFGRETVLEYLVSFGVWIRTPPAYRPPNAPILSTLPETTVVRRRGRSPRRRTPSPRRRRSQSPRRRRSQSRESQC

[2] = Lipophilicity, log D of the compound; assay type: physicochemical; conditions: octanol/water
[3] = Kinetic solubility of the compound; assay type: physicochemical; conditions: read-out: Kinetic_solubility
[4] = Ratio of AUC (0 to 4 hrs) in Balb/c mouse liver to plasma administered orally by LC-MS/MS analysis; assay type: ADME; conditions: liver and plasma, po, read-out: Ratio AUC
Cytochrome P450 1A2 = molecular target: T1, Cytochrome P450 1A2 (Homo sapiens, UniProt P05177); assay: Inhibition of CYP1A2 in human liver microsomes using phenacetin as substrate preincubated for 10 mins followed by substrate addition measured after 10 mins in presence of NADPH by LC-MS/MS analysis; assay type: ADME
T1 sequence (P05177 whole entry): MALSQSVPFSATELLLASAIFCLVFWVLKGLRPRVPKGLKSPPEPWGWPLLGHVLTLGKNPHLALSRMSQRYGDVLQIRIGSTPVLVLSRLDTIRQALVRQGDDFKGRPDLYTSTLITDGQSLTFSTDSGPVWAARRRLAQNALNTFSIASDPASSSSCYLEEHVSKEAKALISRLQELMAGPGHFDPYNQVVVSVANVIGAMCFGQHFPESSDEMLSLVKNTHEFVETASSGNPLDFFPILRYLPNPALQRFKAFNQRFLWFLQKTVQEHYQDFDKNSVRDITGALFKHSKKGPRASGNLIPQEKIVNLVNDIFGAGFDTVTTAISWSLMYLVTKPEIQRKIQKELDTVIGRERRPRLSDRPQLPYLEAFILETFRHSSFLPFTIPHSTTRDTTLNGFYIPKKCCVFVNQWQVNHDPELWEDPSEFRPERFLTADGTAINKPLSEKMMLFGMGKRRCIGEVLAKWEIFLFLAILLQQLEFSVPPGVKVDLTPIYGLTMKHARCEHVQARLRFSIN

Cytochrome P450 2C9 = Cytochrome P450 2C9 (Homo sapiens, UniProt P11712); assay: Inhibition of CYP2C9 in human liver microsomes using diclofenac as substrate preincubated for 10 mins followed by substrate addition measured after 10 mins in presence of NADPH by LC-MS/MS analysis; assay type: ADME
Chain of Cytochrome P450 2C9 (P11712 whole entry): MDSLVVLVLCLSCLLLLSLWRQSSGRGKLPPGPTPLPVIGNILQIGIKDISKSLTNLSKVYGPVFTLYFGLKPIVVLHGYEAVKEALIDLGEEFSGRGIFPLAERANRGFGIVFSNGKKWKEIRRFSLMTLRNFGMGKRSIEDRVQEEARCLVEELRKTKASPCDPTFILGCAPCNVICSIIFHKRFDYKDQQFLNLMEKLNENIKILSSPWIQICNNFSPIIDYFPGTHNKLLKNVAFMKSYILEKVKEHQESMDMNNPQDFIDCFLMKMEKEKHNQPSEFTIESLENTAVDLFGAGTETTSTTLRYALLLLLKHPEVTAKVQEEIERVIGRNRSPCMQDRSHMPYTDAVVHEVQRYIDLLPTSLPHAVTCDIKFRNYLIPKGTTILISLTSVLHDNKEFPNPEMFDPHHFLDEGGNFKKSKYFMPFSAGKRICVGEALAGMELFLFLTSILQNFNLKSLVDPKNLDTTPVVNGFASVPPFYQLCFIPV

Cytochrome P450 2C19 = Cytochrome P450 2C19 (Homo sapiens, UniProt P33261); assay: Inhibition of CYP2C19 in human liver microsomes using S-mephenytoin as substrate preincubated for 10 mins followed by substrate addition measured after 10 mins in presence of NADPH by LC-MS/MS analysis; assay type: ADME
Chain of Cytochrome P450 2C19 (P33261 whole entry): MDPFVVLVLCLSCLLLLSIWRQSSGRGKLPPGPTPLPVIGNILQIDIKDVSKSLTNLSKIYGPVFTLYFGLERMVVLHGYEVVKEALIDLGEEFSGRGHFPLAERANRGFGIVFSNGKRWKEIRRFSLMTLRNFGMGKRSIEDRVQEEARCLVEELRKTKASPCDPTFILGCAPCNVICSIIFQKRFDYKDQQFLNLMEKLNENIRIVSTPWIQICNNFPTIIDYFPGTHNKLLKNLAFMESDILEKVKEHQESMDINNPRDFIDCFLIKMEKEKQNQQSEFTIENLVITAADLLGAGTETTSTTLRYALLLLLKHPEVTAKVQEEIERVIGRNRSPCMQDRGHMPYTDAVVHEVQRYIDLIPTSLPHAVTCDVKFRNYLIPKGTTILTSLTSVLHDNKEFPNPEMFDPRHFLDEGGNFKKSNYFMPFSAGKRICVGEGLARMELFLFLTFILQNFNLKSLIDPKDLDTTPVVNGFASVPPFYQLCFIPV

Cytochrome P450 2D6 = Cytochrome P450 2D6 (Homo sapiens, UniProt P10635); assay: Inhibition of CYP2D6 in human liver microsomes using dextromethorphan as substrate preincubated for 10 mins followed by substrate addition measured after 10 mins in presence of NADPH by LC-MS/MS analysis; assay type: ADME; conditions: read-out: INH
Chain of Cytochrome P450 2D6 (P10635 whole entry): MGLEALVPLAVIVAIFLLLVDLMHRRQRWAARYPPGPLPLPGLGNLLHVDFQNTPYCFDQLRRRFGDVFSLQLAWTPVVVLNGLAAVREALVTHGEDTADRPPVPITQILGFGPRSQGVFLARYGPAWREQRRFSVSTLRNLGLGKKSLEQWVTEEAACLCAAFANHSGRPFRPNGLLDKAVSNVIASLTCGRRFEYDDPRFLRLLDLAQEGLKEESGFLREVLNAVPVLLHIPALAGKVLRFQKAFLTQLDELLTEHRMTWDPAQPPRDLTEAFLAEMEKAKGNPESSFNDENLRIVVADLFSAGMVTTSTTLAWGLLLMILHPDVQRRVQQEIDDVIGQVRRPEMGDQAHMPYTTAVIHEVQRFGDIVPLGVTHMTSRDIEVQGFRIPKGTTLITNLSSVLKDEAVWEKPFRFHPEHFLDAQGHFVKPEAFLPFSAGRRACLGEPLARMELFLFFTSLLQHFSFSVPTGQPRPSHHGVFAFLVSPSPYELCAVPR

Cytochrome P450 3A4 = Cytochrome P450 3A4 (Homo sapiens, UniProt P08684); assay: Inhibition of CYP3A4 in human liver microsomes using midazolam as substrate preincubated for 10 mins followed by substrate addition measured after 10 mins in presence of NADPH by LC-MS/MS analysis; assay type: ADME; conditions: read-out: INH
Chain of Cytochrome P450 3A4 (P08684 whole entry): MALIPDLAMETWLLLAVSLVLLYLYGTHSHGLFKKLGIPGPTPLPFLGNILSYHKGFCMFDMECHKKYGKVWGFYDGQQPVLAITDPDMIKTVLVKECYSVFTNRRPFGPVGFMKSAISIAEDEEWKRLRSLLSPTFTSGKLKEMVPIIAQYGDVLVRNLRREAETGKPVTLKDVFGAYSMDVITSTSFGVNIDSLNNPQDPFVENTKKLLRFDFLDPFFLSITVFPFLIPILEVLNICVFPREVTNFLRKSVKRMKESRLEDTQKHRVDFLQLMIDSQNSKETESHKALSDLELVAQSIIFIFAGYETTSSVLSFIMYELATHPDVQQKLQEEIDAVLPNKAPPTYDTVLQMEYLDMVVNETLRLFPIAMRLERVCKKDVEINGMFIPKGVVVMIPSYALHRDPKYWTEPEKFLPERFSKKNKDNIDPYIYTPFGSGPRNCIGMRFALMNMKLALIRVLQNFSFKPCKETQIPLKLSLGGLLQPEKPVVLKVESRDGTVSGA

[5] = Half life in Balb/c mouse at 1 mg/kg, iv administered as bolus by LC-MS/MS analysis; assay type: ADME, organism-based; conditions: in vivo
Method in brief: (§1)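 Single-dose PK in female Balb/c mice, n = 3 per compound; dosing vehicle 0.5% HEC, formulated at 1.00 mg/mL.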

[6] = Volume of distribution at steady state in Balb/c mouse at 1 mg/kg, iv administered as bolus by LC-MS/MS analysis; assay type: ADME, organism-based; conditions: in vivo, read-out: Vdss; method in brief: as §1
[7] = Clearance in Balb/c mouse at 1 mg/kg, iv administered as bolus by LC-MS/MS analysis; assay type: ADME, organism-based; conditions: in vivo; method in brief: as §1
[8] = AUC (0 to last) in Balb/c mouse at 1 mg/kg, iv administered as bolus by LC-MS/MS analysis; assay type: ADME, organism-based; set-up: dose 1 mg/kg, time 0 - last, route intravenous; conditions: in vivo; method in brief: as §1
[9] = Cmax in Balb/c mouse at 10 mg/kg, po administered via gavage by LC-MS/MS analysis; assay type: ADME, organism-based; set-up: dose 10 mg/kg, route oral; conditions: in vivo; method in brief: as §1
[10] = AUC (0 to last) in Balb/c mouse at 10 mg/kg, po administered via gavage by LC-MS/MS analysis; assay type: ADME, organism-based; set-up: dose 10 mg/kg, time 0 - last, route oral; conditions: in vivo; method in brief: as §1
[11] = Oral bioavailability in Balb/c mouse at 10 mg/kg administered via gavage by LC-MS/MS analysis; assay type: ADME, organism-based; conditions: in vivo; method in brief: as §1
Hepatitis B virus [12] = assay: Antiviral activity against HBV1.3 mer infected in hydrodynamic injection BALB/c mouse model assessed as log reduction in viral DNA in plasma at 50 mg/kg, po bid measured on day 3 by real-time PCR method relative to control; assay type: functional
Method in brief: (§2)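 HBV DNA mouse model established by hydrodynamic injection. Mice, n = 6 per group, dosed orally twice daily with compound or vehicle (0.5% HEC). HBV DNA in plasma and liver measured by qPCR; log reduction taken versus the vehicle group. Error shown as standard error; significance by Student's t test.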

Hepatitis B virus [13] = assay: Antiviral activity against HBV1.3 mer infected in hydrodynamic injection BALB/c mouse model assessed as log reduction in viral DNA in liver at 50 mg/kg, po bid measured on day 7 by real-time PCR method relative to control; assay type: functional; method in brief: as §2
Hepatitis B virus [14] = assay: Antiviral activity against HBV1.3 mer infected in hydrodynamic injection BALB/c mouse model assessed as log reduction in viral DNA in plasma at 50 mg/kg, po bid measured on day 5 by real-time PCR method relative to control

| Compound | pIC50 (Hepatitis B virus [1]) | further results |
| --- | --- | --- |
| CCOC(=O)C1=C2CCCN2C(c2nccs2)=NC1c1cc(F)ccc1Cl (configuration not stated) | < 5.00 | – |
| CCOC(=O)C1=C2CCC(C)N2C(c2nccs2)=NC1c1ccc(F)cc1Cl (configuration not stated) | 2.10 | – |
| COC(=O)C1=C2C[C@@H](NC(=O)OC(C)(C)C)CN2C(c2nccs2)=N[C@H]1c1ccc(F)cc1Cl | 4.30 | – |
| CCOC(=O)C1=C2CN(C(C)=O)CCN2C(c2nccs2)=NC1c1ccc(F)cc1Br (configuration not stated) | 6.11 | – |
| CCOC(=O)C1=C2CCCN2C(c2nccs2)=NC1c1cccc(F)c1Cl (configuration not stated) | 6.51 | – |
| CCOC(=O)C1=C2CCCN2C(c2nccs2)=NC1c1cc(Cl)sc1Cl (configuration not stated) | 5.77 | – |
| CCOC(=O)C1=C2CCCN2C(c2ncco2)=NC1c1ccc(F)cc1Cl (configuration not stated) | 5.20 | – |
| CCOC(=O)C1=C2CCCN2C(c2nccs2)=NC1c1ccc(F)cc1F (configuration not stated) | 6.29 | – |
| CN(C)CCOC(=O)C1=C2CCCN2C(c2nccs2)=NC1c1ccc(F)cc1Cl (configuration not stated) | < 5.00 | – |
| CCOC(=O)C1=C2CCCN2C(c2nccs2)=NC1c1ccc(F)cc1 (configuration not stated) | 5.92 | – |
| CCOC(=O)C1=C2CCCCN2C(c2nccs2)=NC1c1ccc(F)cc1Cl (configuration not stated) | 5.85 | – |
| COC(=O)C1=C2C[C@H](NS(C)(=O)=O)CN2C(c2nccs2)=N[C@H]1c1ccc(F)cc1Cl | 8.00 | pIC50 (Core antigen): 6.10; logD [2]: 2.8; solubility kinetic [3]: 22 µM (≈ 10.7 µg/mL); Kp [4]: 10; INH (Cytochrome P450 1A2): > 50 µM; INH (Cytochrome P450 2C9): 28 µM; INH (Cytochrome P450 2C19): 39 µM; pIC50 (Cytochrome P450 2D6): < 4.30; pIC50 (Cytochrome P450 3A4): 4.96; half-life [5]: 66 min; Vd [6]: 2 L/kg; clearance [7]: 21 mL/min/kg; AUC(0-t) [8]: 1.7 µM·h; Cmax [9]: 4.7 µM; AUC(0-t) [10]: 9.1 µM·h; bioavailability [11]: 54%; FC (Hepatitis B virus [12]): 2.05; FC (Hepatitis B virus [13]): 0.68; FC (Hepatitis B virus [14]): 2.57 |
| COC(=O)C1=C2C[C@@H](NS(C)(=O)=O)CN2C(c2nccs2)=N[C@H]1c1ccc(F)cc1Cl | 7.22 | – |
| CCOC(=O)C1=C2CCCN2C(c2ncc(F)cn2)=NC1c1ccc(F)cc1Cl (configuration not stated) | < 5.00 | – |
| CCOC(=O)C1=C2CCCN2C(c2ccsn2)=NC1c1ccc(F)cc1Cl (configuration not stated) | 5.55 | – |
| CCOC(=O)C1=C2C[C@H](N(C)C)CN2C(c2nccs2)=N[C@H]1c1ccc(F)cc1Br | 3.30 | – |
| CCOC(=O)C1=C2CCCN2C(c2nccs2)=NC1c1ncc(F)cc1F (configuration not stated) | < 5.00 | – |
| CCOC(=O)C1=C2CCCN2C(c2ccc(F)cn2)=NC1c1ccc(F)cc1Cl (configuration not stated) | 5.08 | – |
| CCOC(=O)C1=C2CNC(=O)CN2C(c2nccs2)=NC1c1ccc(F)cc1Br (configuration not stated) | 5.46 | – |
| CCOC(=O)C1=C2CCCN2C(C2CC2)=NC1c1ccc(F)cc1Cl (configuration not stated) | < 5.00 | – |
| COCOC(=O)C1=C2CCCN2C(c2nccs2)=NC1c1ccc(F)cc1Cl (configuration not stated) | 5.68 | – |
| CCOC(=O)C1=C2CCN2C(c2nccs2)=NC1c1ccc(F)cc1Cl (configuration not stated) | 5.39 | – |
| CCOC(=O)C1=C2C[C@@H](NS(C)(=O)=O)CN2C(c2nccs2)=N[C@H]1c1ccc(F)cc1Cl | 4.15 | – |
| CCOC(=O)C1=C2CN(S(C)(=O)=O)CCN2C(c2nccs2)=NC1c1ccc(F)cc1Br (configuration not stated) | 6.09 | – |

| Compound | pIC50 (Hepatitis B virus [1]) | further results |
| --- | --- | --- |
| CCOC(=O)C1=C2CCCN2C(c2nccs2)=NC1c1ccc(F)cc1Br (configuration not stated) | 6.68 | – |
| CCOC(=O)C1=C2CCCN2C(c2nccs2)=NC1c1cnn(C)c1 (configuration not stated) | < 5.00 | – |
| CCOC(=O)C1=C2CCCN2C(c2nccs2)=NC1c1c(F)cccc1Cl (configuration not stated) | < 5.00 | – |
| O=C(OCC(F)F)C1=C2CCCN2C(c2nccs2)=NC1c1ccc(F)cc1Cl (configuration not stated) | 5.70 | – |
| CCOC(=O)C1=C2CCCN2C(c2nccs2)=NC1c1ccc(F)cc1C (configuration not stated) | 6.35 | – |
| CONC(=O)C1=C2CCCN2C(c2nccs2)=NC1c1ccc(F)cc1Cl (configuration not stated) | 5.30 | – |
| CCOC(=O)C1=C2C[C@H](NS(C)(=O)=O)CN2C(c2nccs2)=N[C@H]1c1ccc(F)cc1Cl | 5.00 | – |
| CCOC(=O)C1=C2CCCN2C(c2cnn(C)c2)=NC1c1ccc(F)cc1Cl (configuration not stated) | < 5.00 | – |
| CCOC(=O)C1=C2CCCN2C(c2nccs2)=NC1c1nccs1 (configuration not stated) | < 5.00 | – |
| CCOC(=O)C1=C2CCCN2C(c2nccn2C)=NC1c1ccc(F)cc1Cl (configuration not stated) | 5.70 | – |
| CCOC(=O)C1=C2CCCN2C(c2nccs2)=NC1c1ccc(F)c(F)c1 (configuration not stated) | 6.37 | – |
| CCOC(=O)C1=C2CNCCN2C(c2nccs2)=NC1c1ccc(F)cc1Br (configuration not stated) | 5.03 | – |
| COCCOC(=O)C1=C2CCCN2C(c2nccs2)=NC1c1ccc(F)cc1Cl (configuration not stated) | < 5.00 | – |
| CCOC(=O)C1=C2COCCN2C(c2nccs2)=NC1c1ccc(F)cc1Br (configuration not stated) | 5.60 | – |
| COC(=O)C1=C2C[C@H](NC(=O)OC(C)(C)C)CN2C(c2nccs2)=N[C@H]1c1ccc(F)cc1Cl | 4.52 | – |
| CCOC(=O)C1=C2CCCN2C(c2ncc(F)cc2F)=NC1c1ccc(F)cc1Cl (configuration not stated) | 5.80 | – |
| COC(=O)C1=C2C[C@H](NS(C)(=O)=O)CN2C(c2nccs2)=N[C@H]1c1ccc(F)c(F)c1F | 5.00 | – |
| CCOC(=O)C1=C2C[C@H](O)CN2C(c2nccs2)=NC1c1ccc(F)cc1Cl (some centres not stated) | 3.49 | – |
| CCOC(=O)C1=C2CCCN2C(c2nccs2)=NC1c1ccncc1Cl (configuration not stated) | < 5.00 | – |
| CCOC(=O)C1=C2CCCN2C(c2ccccn2)=NC1c1ccc(F)cc1Cl (configuration not stated) | < 5.00 | – |
| CCOC(=O)C1=C2CCCN2C(N2CCOCC2)=NC1c1ccc(F)cc1Cl (configuration not stated) | < 5.00 | – |
| COC(=O)C1=C2CCCN2C(c2nccs2)=NC1c1ccc(F)cc1Cl (configuration not stated) | 6.49 | – |
| CCOC(=O)C1=C2CCCN2C(c2nccs2)=NC1c1ccc(F)cc1Cl (configuration not stated) | 6.52 | – |
| COC(=O)C1=C(C)NC(c2ncc(F)cc2F)=N[C@H]1c1ccc(F)cc1Cl | 7.12 | – |
